One compound from ChEMBL document CHEMBL4257511, “Effect of N-1 arylation of monastrol on kinesin Eg5 inhibition in glioma cell lines” (Medchemcomm, 2018) can be followed below.

In data set [1] the test system is C6. Put plainly: Cell cycle arrest in rat C6 cells assessed as accumulation at G2/M phase at 100 uM after 24 hrs by propidium iodide staining based flow cytometry. In kind it is functional. In outline: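 Cells grown to semi-confluence, treated 24 h (U138: 150 or 200 μM; C6: 50 or 100 μM), washed twice in PBS pH 7.4, harvested and resuspended at 10^6 cells/ml in Tris-HCl pH 7.6, 3.5 mM trisodium citrate, 0.1% NP40, 100 μg/mL RNase, 50 μg/mL PI. After 15 min, sub-G1, G0/G1, S and G2/M fractions read by flow cytometry.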

The test system of data set [2] is C6. In words: Induction of apoptosis in rat C6 cells at 100 uM after 48 hrs by Annexin V/propidium iodide staining based flow cytometry. In kind it is functional, cell-based. In outline: (§1)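 After 48 h exposure (U138: 150 or 200 μM; C6: 50 or 100 μM), cells washed twice in cold PBS pH 7.4 and counted. 10^5 cells stained with FITC-annexin V and PI in binding buffer, 15 min at room temperature in the dark, then read by two-colour flow cytometry. Early apoptotic annexin+/PI−, late apoptotic annexin+/PI+, necrotic annexin−/PI+.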

Data set [3] concerns C6. In words: Antiproliferative activity against rat C6 cells assessed as reduction in cell viability at 100 uM after 24 hrs by MTS assay relative to control. It counts as functional. In outline:
(§2)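 Glioma cells grown in DMEM with penicillin/streptomycin and FBS (15% or 5%, by line), 37 °C, 5% CO2; seeded and grown to semi-confluence, then exposed 24 h to 5, 10, 25, 50 and 100 μM. MTS reagent added for 2 h; absorbance at 490 nm. Viability expressed as percent of untreated control (100%); means ± SD of three independent experiments.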

Data set [4] relates to C6 (Rattus norvegicus). Put plainly: Cell cycle arrest in rat C6 cells assessed as accumulation at G2/M phase at 100 uM after 24 hrs by propidium iodide staining based flow cytometry relative to control.
The subject of data set [5] is U138-MG. In words: Antiproliferative activity against human U138MG cells assessed as reduction in cell viability at 100 uM after 24 hrs by MTS assay relative to control. In kind it is functional. In outline:
as §2

Data set [6] concerns U138-MG. In words: Antiproliferative activity against human U138MG cells after 24 hrs by MTS assay. In kind it is functional, cell-based. In outline:
as §2

The test system of data set [7] is C6. In words: Antiproliferative activity against rat C6 cells after 24 hrs by MTS assay. It counts as functional, cell-based. The following applies: C6, 24 h. In outline: as §2
For data set [8], the target named is T1, Kinesin-like protein KIF11 (Homo sapiens) (UniProt P52732).
T1 sequence (whole entry): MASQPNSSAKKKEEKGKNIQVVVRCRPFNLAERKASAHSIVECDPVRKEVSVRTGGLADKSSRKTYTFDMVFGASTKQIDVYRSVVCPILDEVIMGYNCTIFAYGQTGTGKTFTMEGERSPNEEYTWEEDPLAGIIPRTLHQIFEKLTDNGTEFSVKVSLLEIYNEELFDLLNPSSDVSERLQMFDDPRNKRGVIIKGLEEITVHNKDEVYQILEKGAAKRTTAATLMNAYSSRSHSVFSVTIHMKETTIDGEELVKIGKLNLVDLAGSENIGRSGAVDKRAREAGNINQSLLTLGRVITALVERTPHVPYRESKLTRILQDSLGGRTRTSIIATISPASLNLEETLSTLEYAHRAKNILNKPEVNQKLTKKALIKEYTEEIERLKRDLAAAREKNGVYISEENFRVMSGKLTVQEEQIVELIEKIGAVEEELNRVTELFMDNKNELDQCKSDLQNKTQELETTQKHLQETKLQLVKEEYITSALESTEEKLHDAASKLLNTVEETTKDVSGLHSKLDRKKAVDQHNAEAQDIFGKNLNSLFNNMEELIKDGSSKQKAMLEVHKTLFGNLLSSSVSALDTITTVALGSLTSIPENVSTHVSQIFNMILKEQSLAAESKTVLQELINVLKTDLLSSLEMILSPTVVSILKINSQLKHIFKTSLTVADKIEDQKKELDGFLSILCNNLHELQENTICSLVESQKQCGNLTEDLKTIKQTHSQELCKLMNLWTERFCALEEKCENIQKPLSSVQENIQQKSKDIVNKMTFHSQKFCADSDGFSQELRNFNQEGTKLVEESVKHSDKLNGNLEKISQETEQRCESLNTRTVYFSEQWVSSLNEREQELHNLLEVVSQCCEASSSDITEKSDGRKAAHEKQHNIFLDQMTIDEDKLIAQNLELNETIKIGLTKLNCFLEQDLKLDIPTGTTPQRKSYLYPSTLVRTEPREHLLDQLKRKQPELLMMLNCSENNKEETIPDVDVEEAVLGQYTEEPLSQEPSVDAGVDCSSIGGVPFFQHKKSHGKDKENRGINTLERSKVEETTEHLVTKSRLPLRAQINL
Conditions: 200 uM.

Data set [9] in a line: Toxicity in Caenorhabditis elegans N2 L1 larva assessed as mortality incubated for 30 mins on rotator and measured after 24 hrs. In kind it is organism-based. The following applies: in vivo. In outline: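 Wild-type N2 worms kept on NGM plates seeded with E. coli OP50 at 20 °C and synchronized to L1 by bleaching. L1 larvae (2.500 worms per dose) exposed acutely to five doses from 6.25 to 200 mM, 20 °C, 30 min with constant rotation. Washed three times in M9, plated on OP50-seeded NGM, survivors counted at 24 h. LC50 derived from dose–response curves.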

The test system of data set [10] is U138-MG. Put plainly: Induction of necrosis in human U138MG cells at 200 uM after 48 hrs by Annexin V/propidium iodide staining based flow cytometry. It counts as functional, cell-based. In outline:
as §1

Data set [11] relates to U138-MG. Put plainly: Induction of apoptosis in human U138MG cells at 200 uM after 48 hrs by Annexin V/propidium iodide staining based flow cytometry. In kind it is functional, cell-based. In outline: as §1
The target of data set [12] is T2, Kinesin family member 11 (Rattus norvegicus) (UniProt F1MAB8).
T2 sequence (whole entry): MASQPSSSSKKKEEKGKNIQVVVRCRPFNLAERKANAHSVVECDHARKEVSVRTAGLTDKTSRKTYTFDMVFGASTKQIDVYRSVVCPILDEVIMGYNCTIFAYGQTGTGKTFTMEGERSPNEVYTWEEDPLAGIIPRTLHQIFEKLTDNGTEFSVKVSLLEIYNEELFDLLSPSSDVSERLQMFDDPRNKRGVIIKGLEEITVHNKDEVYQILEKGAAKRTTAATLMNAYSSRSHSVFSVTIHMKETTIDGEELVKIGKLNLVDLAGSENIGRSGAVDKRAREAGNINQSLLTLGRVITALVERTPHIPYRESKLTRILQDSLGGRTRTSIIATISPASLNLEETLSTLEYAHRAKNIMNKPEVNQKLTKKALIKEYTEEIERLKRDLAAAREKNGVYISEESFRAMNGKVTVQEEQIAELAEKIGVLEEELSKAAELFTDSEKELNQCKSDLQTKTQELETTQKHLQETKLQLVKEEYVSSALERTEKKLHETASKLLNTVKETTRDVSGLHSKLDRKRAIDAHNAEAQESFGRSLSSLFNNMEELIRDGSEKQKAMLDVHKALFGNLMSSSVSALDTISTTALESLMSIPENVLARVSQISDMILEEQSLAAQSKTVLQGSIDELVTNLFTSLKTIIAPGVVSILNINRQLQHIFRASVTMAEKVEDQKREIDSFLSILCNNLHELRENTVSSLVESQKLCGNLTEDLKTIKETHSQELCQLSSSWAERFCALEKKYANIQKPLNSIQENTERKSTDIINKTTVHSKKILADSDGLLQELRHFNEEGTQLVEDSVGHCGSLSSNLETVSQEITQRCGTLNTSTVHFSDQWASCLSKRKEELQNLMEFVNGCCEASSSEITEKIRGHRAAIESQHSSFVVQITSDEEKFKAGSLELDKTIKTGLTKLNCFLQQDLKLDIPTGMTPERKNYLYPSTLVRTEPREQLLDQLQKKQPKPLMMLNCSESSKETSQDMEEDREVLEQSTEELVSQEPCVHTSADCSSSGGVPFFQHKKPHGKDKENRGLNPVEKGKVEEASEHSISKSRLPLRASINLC
In words: Inhibition of EG5 in rat C6 cells assessed as monopolar spindle formation at 100 uM after 24 hrs by Hoechst staining based immunofluorescence microscopic method. It counts as cell-based. In outline:
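Glioma cells allowed to adhere 48 h, then treated 24 h (U138: 150 or 200 μM; C6: 50 or 100 μM). Fixed cells probed with rabbit anti-α-tubulin for 90 min, then FITC goat anti-rabbit for 1 h, with Hoechst nuclear counterstain. Monopolar spindles scored by confocal microscopy at 600×.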

Active and inactive are the calls of the source. No cut-off for these calls is given here.

Turning to `CCOC(=O)C1=C(C)NC(=S)NC1c1cccc(O)c1` (configuration not stated) [MONASTROL], the outcome in [1], in data set [2], in [3], in [10] and in data set [11] was Active. In addition, the Activity was found to be 27.4% in [4] and 20.8% in [5]. Further, the IC50 in data set [6] and in [7] was above 0.2 mM each time. Besides, the inhibition result in [8] and in data set [12] was “Active” each time. Moreover, the LC50 at 24 h in data set [9] is 80.1 mM.
